17 compounds from ChEMBL document CHEMBL2384998, “Modular, efficient synthesis of asymmetrically substituted piperazine scaffolds as potent calcium channel blockers” (Bioorg Med Chem Lett, 2013) can be followed below.

One may read the IC50 as the concentration needed to halve the response being measured.

For assay [1], the target named is Voltage-dependent N-type calcium channel subunit alpha-1B (Rattus norvegicus, UniProt Q02294). The assay is described as follows: Inhibition of rat brain Cav2.2 N-type channel expressed in HEK cells after 20 mins by FLIPR assay. The class given is cell-based, HEK293. In outline:
(§1)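 Fluorescence Ca²⁺ influx read by FLIPR with the Ca²⁺ indicator dye Fluo-4. Each compound was tested as an 8-point concentration-response profile spanning 0.003–10 μM, giving IC50. Membrane potential and channel state were set by changing the external potassium ion concentration.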

The species entered for another assay is Rattus norvegicus. The assay is described as follows: Selectivity ratio of IC50 for rat cardiac Cav1.2 L-type channel to IC50 for rat brain Cav2.2 N-type channel.
For assay [2], the target named is Voltage-dependent L-type calcium channel subunit alpha-1C (Rattus norvegicus, UniProt P22002). The assay is described as follows: Inhibition of rat cardiac Cav1.2 L-type channel expressed in HEK cells after 20 mins by FLIPR assay. Format: cell-based, HEK293. In a few lines:
as §1

Chain of Voltage-dependent N-type calcium channel subunit alpha-1B (Q02294 whole entry): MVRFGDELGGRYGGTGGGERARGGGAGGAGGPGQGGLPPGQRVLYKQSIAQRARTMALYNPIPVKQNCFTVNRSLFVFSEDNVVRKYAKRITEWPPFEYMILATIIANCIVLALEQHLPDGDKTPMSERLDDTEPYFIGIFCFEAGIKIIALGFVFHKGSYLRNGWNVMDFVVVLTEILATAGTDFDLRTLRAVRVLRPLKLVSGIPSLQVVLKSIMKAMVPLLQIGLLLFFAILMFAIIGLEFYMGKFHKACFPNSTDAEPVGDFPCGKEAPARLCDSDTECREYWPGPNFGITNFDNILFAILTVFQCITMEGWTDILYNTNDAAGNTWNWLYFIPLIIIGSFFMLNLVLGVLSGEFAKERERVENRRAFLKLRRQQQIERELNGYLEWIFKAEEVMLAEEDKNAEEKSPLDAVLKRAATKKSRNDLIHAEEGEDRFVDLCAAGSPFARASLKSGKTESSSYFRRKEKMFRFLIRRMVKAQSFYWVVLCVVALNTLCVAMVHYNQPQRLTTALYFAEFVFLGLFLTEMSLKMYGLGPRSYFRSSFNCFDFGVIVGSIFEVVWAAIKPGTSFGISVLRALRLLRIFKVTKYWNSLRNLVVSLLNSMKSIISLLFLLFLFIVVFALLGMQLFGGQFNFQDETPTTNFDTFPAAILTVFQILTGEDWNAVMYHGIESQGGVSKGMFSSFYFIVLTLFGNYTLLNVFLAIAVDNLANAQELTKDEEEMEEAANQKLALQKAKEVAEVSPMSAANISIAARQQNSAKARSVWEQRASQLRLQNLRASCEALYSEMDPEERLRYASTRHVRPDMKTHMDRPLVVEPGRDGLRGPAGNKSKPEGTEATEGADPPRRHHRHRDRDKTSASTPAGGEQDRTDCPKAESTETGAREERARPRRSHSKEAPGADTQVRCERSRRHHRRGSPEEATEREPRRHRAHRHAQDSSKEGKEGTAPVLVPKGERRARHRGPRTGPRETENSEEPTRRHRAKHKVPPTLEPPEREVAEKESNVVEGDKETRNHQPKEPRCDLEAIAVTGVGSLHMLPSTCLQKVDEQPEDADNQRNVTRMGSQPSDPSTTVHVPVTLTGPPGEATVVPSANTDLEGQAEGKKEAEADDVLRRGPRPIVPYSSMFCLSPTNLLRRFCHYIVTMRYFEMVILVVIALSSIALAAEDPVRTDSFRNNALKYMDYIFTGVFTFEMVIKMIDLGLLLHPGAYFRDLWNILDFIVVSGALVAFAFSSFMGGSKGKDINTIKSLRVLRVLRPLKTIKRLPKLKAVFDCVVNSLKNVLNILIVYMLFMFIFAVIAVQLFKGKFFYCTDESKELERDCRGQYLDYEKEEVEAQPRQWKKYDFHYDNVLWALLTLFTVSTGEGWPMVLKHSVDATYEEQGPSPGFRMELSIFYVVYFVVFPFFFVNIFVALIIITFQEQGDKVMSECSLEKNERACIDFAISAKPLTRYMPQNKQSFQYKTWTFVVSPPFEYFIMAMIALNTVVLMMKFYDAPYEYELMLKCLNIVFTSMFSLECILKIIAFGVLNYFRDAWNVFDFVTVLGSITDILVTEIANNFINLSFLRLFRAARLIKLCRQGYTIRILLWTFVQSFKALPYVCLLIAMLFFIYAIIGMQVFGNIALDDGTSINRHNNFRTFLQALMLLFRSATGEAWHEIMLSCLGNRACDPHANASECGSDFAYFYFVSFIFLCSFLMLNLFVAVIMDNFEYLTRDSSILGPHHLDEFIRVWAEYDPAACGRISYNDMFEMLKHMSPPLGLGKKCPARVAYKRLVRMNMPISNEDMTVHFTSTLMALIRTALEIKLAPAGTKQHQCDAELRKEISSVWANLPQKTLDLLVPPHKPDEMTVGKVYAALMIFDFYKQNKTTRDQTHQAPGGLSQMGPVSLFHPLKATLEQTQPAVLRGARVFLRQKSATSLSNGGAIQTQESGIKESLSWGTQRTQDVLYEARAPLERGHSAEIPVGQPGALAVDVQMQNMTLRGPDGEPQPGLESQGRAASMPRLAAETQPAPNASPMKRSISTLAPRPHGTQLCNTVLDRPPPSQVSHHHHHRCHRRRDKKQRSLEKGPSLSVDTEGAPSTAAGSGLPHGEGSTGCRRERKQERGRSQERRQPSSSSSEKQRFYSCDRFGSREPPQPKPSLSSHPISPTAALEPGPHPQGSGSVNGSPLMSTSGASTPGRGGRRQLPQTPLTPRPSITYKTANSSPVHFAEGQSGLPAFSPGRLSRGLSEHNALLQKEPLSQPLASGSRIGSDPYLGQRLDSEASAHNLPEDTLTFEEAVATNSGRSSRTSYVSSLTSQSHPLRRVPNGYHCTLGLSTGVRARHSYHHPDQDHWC
Chain of Voltage-dependent L-type calcium channel subunit alpha-1C (P22002 whole entry): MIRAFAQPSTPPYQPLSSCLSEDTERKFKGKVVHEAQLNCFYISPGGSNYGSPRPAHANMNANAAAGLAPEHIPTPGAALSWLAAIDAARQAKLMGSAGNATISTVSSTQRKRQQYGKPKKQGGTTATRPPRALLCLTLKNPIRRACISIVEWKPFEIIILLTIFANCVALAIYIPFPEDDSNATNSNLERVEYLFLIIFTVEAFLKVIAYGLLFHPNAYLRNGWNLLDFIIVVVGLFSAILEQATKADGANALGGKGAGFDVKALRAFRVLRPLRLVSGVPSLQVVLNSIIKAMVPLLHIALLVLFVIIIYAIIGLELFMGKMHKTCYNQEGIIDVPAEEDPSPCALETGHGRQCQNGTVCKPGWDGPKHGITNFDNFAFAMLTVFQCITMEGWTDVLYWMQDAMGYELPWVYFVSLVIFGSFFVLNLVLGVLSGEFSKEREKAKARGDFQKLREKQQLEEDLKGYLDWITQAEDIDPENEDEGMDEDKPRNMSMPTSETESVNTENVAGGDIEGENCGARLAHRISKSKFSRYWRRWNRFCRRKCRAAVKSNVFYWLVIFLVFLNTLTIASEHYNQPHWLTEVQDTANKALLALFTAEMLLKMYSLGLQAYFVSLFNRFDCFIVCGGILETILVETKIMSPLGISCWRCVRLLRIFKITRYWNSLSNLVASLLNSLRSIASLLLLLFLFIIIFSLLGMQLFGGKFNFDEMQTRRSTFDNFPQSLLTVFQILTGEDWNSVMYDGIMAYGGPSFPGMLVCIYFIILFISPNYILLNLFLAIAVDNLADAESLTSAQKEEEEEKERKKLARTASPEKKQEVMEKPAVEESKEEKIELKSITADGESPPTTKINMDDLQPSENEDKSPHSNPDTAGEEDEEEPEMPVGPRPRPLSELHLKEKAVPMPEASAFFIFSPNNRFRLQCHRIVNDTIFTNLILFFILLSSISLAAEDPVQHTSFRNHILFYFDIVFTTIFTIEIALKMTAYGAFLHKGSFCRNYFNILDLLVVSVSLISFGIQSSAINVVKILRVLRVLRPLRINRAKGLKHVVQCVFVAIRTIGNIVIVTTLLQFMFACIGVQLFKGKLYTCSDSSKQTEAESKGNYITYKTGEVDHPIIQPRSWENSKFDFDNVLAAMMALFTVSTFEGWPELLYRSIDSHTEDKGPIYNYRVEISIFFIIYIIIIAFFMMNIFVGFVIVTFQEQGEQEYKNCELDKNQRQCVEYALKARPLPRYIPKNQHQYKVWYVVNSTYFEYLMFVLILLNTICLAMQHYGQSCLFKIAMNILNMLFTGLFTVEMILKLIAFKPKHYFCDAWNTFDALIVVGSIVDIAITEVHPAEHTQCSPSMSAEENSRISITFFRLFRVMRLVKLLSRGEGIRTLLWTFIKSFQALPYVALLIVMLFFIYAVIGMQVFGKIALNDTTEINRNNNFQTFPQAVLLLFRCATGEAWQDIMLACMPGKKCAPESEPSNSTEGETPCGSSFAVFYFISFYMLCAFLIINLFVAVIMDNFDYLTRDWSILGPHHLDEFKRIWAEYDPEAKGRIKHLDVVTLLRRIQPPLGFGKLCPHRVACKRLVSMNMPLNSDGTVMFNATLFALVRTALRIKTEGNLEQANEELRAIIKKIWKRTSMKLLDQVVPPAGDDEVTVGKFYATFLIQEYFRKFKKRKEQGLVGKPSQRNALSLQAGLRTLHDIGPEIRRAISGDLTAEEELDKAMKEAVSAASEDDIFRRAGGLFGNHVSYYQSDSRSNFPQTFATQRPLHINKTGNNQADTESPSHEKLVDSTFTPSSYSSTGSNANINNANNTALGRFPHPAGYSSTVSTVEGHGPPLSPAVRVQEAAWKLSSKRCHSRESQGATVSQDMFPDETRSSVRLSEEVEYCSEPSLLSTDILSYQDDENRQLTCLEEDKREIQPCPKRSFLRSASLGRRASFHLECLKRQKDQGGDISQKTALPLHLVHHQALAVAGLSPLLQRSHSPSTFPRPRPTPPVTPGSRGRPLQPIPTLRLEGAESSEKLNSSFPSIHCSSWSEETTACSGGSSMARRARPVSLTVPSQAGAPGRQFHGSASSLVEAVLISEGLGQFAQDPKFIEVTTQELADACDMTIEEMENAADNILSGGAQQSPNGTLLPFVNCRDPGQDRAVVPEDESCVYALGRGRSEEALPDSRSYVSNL

As for `C[C@@H]1CN(C(c2ccccc2)c2ccccc2)[C@H](Cc2ccccc2)CN1`, the concentration for half-maximal inhibition (IC50) was 4.34 µM in assay [1] and 1.78 µM in assay [2]. Moreover, in the assay listed under Rattus norvegicus, the Ratio IC50 came to 0.4.

For `CCCCC[C@@H]1CN[C@H](C)CN1Cc1ccccc1` (relative stereo), the IC50 in assay [1] is 9.84 µM; in assay [2], 9.23 µM. In the assay listed under Rattus norvegicus, the Ratio IC50 is 0.9.

As to `CCCCCCCCC[C@@H]1CN[C@H](C)CN1Cc1ccccc1` (relative stereo), the IC50 was determined as 10 µM in assay [1] and 5.6 µM in assay [2]. The Ratio IC50 in the assay filed under Rattus norvegicus was found to be 0.6.

Take `CCCCC[C@@H]1CN[C@H](C)CN1C(c1ccccc1)c1ccccc1` (relative stereo): the IC50 in assay [1] came out at 2.4 µM; in assay [2], 1.78 µM. Moreover, in the assay listed under Rattus norvegicus, the Ratio IC50 came out at 0.7.

Consider `C[C@@H]1CN(C(c2ccccc2)c2ccccc2)[C@H](CCCCO[Si](C)(C)C(C)(C)C)CN1` (relative stereo), for which the IC50 amounted to 1.07 µM in assay [1] and 1.53 µM in assay [2]. The Ratio IC50 in the assay filed under Rattus norvegicus was 1.4.

For the compound `C[C@@H]1CN(C(c2ccccc2)c2ccccc2)[C@H](CCCO[Si](C)(C)C(C)(C)C)CN1` (relative stereo), the IC50 stood at 10 µM in assay [1] and 6.8 µM in assay [2]. Besides, the Ratio IC50 in the assay listed under Rattus norvegicus was determined as 0.7.

For the compound `Cc1ccc(S(=O)(=O)N2C[C@@H](CCCO[Si](C)(C)C(C)(C)C)N(C(c3ccccc3)c3ccccc3)C[C@H]2C)cc1` (relative stereo), the IC50 in assay [1] was found to be 2.6 µM; in assay [2], 5.1 µM. The Ratio IC50 in the assay filed under Rattus norvegicus is 2.

For the compound `Cc1ccc(S(=O)(=O)N2C[C@@H](CCCCO[Si](C)(C)C(C)(C)C)N(C(c3ccccc3)c3ccccc3)C[C@H]2C)cc1` (relative stereo), the figures for the IC50 in assay [1] and in assay [2] were 4.7 µM and 8.2 µM, respectively. Further, the Ratio IC50 in the assay filed under Rattus norvegicus is 1.7.

With `C[C@@H]1CN(C(c2ccccc2)c2ccccc2)[C@H](CCCCO[Si](C)(C)C(C)(C)C)CN1S(=O)(=O)c1ccc(C(F)(F)F)cc1` (relative stereo), the IC50 in assay [1] and in assay [2] was 10 µM in each case. The Ratio IC50 in the assay listed under Rattus norvegicus stood at 1.

On to `C[C@@H]1CN(C(c2ccccc2)c2ccccc2)[C@H](CCCCO)CN1` (relative stereo), for which the results for the IC50 in assay [1] and in assay [2] were 0.85 µM and 5.4 µM, respectively. Also, the Ratio IC50 in the assay listed under Rattus norvegicus was 6.

`C[C@@H]1CN(Cc2ccccc2)[C@H](CCCCO)CN1` (relative stereo): the IC50 was 9.6 µM in assay [1] and 10 µM in assay [2].

Regarding `C[C@@H]1CN(Cc2ccc(F)cc2)[C@H](Cc2ccccc2)CN1` (relative stereo), the IC50 in assay [1] is 8.37 µM; in assay [2], 10 µM. Moreover, in the assay filed under Rattus norvegicus, the Ratio IC50 was found to be 1.2.

As for `C[C@@H]1CN(Cc2ccc(F)cc2)[C@H](Cc2ccccc2)CN1S(=O)(=O)c1ccc(C(F)(F)F)cc1` (relative stereo), the IC50 in assay [1] and in assay [2] was 10 µM each time. In addition, the Ratio IC50 in the assay filed under Rattus norvegicus came out at 1.

On to `C[C@@H]1CN(Cc2ccc(F)cc2)[C@H](Cc2ccccc2)CN1C(=O)C(c1ccccc1)c1ccccc1` (relative stereo), for which the IC50 in assay [1] is 10 µM.

Turning to `C[C@@H]1CN(Cc2ccccc2)[C@H](Cc2ccccc2)CN1` (relative stereo), the IC50 in assay [1] and in assay [2] was 10 µM throughout. In the assay filed under Rattus norvegicus, the Ratio IC50 was found to be 1.

In the case of `C[C@@H]1CN(Cc2ccccc2)[C@H](Cc2ccccc2)CN1S(=O)(=O)c1ccc(C(F)(F)F)cc1` (relative stereo), the IC50 in assay [1] and in assay [2] was 10 µM each time. The Ratio IC50 in the assay filed under Rattus norvegicus turned out to be 1.

As for `C[C@@H]1CN(Cc2ccccc2)[C@H](CCCCO[Si](C)(C)C(C)(C)C)CN1` (relative stereo), the IC50 in assay [1] was found to be 4.85 µM; in assay [2], 3.34 µM. The Ratio IC50 in the assay listed under Rattus norvegicus turned out to be 0.7.
